Series [1] deals with Staphylococcus aureus. As to the kind of experiment: Antibacterial activity against Staphylococcus aureus 7323 after 24 to 96 hrs by well microplate assay. The series is classed as functional. The method, boiled down: (§1)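 Strains were kept at -70 °C, grown at 30 °C on sheep-blood Columbia agar, and suspended in saline to OD595 0.1, then diluted 10×. Inoculum was added at 2 µL per 100 µL Nutrient Broth with yeast extract (2 g/400 mL). Peptide stocks were 4 g/L in ethanol, diluted to 1000 mg/L in water, then twofold in broth (64–1 mg/L). Plates were held at 30 °C for 24–96 h. MIC was the lowest concentration inhibiting growth.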

The test system of series [2] is coagulase-negative Staphylococcus. The series is described as follows: Antibacterial activity against coagulase-negative Staphylococcus CNS 5277 after 24 to 96 hrs by well microplate assay.
The test system is the same in series [3]. As to the kind of experiment: Antibacterial activity against coagulase-negative Staphylococcus CNS 5115 after 24 to 96 hrs by well microplate assay.
Series [4] can be described thus: Cytotoxicity against human erythrocytes assessed as hemolysis at 1.5 mM after 4 hrs by twofold dilution assay. Format: cell-based. The conditions noted are these: erythrocyte, 1500 µM.
For the next series, the system named is Escherichia coli. The series is described as follows: Antibacterial activity against Escherichia coli ATCC 25922 after 24 to 96 hrs by well microplate assay. Format: functional. An outline of the steps: as §1
Series [5] deals with Pseudomonas aeruginosa. As to the kind of experiment: Antibacterial activity against Pseudomonas aeruginosa AK1 after 24 to 96 hrs by well microplate assay. The series is classed as functional. An outline of the steps: as §1
The test system of series [6] is coagulase-negative Staphylococcus. The series is described as follows: Antibacterial activity against coagulase-negative Staphylococcus CNS 7368 after 24 to 96 hrs by well microplate assay.
Series [7] deals with Streptococcus mitis. The series is described as follows: Antibacterial activity against Streptococcus mitis ATCC 33399 after 24 to 96 hrs by well microplate assay. Format: functional. The method, boiled down: as §1
For series [8], the system named is Pseudomonas aeruginosa. As to the kind of experiment: Antibacterial activity against Pseudomonas aeruginosa ATCC 19582 after 24 to 96 hrs by well microplate assay. Format: functional. An outline of the steps:
as §1

The test system of a further series is Enterococcus faecalis. The series is described as follows: Antibacterial activity against Enterococcus faecalis 1131 after 24 to 96 hrs by well microplate assay. The series is classed as functional. The method, boiled down:
as §1

For series [9], the system named is Streptococcus mitis. The series is described as follows: Antibacterial activity against Streptococcus mitis BMS after 24 to 96 hrs by well microplate assay. Format: functional. The method, boiled down: as §1
Series [10] can be described thus: Cytotoxicity against human erythrocytes assessed as hemolysis after 4 hrs by twofold dilution assay. Format: cell-based. The conditions noted are these: Erythrocyte. The method, boiled down:
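Heparinised blood was spun at 1000g and 10 °C, and erythrocytes were washed three times in 0.85% saline and diluted to 1/25 packed volume. Peptide stocks were 1.5 mM in 30% DMSO/0.5 mM saline, sonicated if suspended, and twofold serially diluted in saline in triplicate rows. 1% Triton-X served as the lysis reference. Cells were incubated at 37 °C for 4 h and centrifuged, and the supernatant was read at A405 for % hemolysis.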

Series [11] deals with Staphylococcus aureus. As to the kind of experiment: Antibacterial activity against Staphylococcus aureus 7388 after 24 to 96 hrs by well microplate assay. Format: functional. An outline of the steps:
as §1

A short description of series [12]: Cytotoxicity against human erythrocytes assessed as hemolysis at 25 uM after 4 hrs by twofold dilution assay. The conditions noted are these: read-out: Activity. Format: cell-based, Erythrocyte.
A short description of series [13]: Cytotoxicity against human erythrocytes assessed as hemolysis at 12 uM after 4 hrs by twofold dilution assay. Format: cell-based, Erythrocyte. The conditions noted are these: read-out: Activity. The method, boiled down: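 Freshly drawn heparinised blood was spun at 1000g and 10 °C. The erythrocytes were washed three times in 0.85% saline and diluted to 1/25 packed cell volume. Peptide stock was 1.5 mM in 30% DMSO/saline, sonicated if needed, and serially twofold diluted in saline across 10 wells, with 1% Triton-X as reference. Plates were held at 37 °C for 4 h, then centrifuged, and hemolysis percentage was read from supernatant A405.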

SMILES strings stand for the structures. In brackets after ≈: the same amount, converted by molar mass. *1 amine or outer side, *2 acyl side, *3 side chain or, on linkers, in order; H or OH if unused. Where a SMILES comes first, the peptide text is derived from it. [ ]: non-standard residue; d: D form. The star is where a group is joined. X2 = C[N+](C)(C)c1ccc(C[C@H](N[*:1])C(=O)[*:2])cc1; Phe(4-NH2) = Nc1ccc(C[C@H](N)C(=O)O)cc1; Orn = NCCC[C@H](N)C(=O)O; PhAc = O=C(Cc1ccccc1)*; Piv = CC(C)(C)C(=O)*

Take `CC(C)C[C@@H]1NC(=O)[C@H](CCCN)NC(=O)[C@H](C(C)C)NC(=O)[C@@H]2CCCN2C(=O)[C@H](Cc2ccccc2)NC(=O)[C@H](CC(C)C)NC(=O)[C@H](CCCN)NC(=O)[C@H](C(C)C)NC(=O)[C@@H]2CCCN2C(=O)[C@H](Cc2ccc(NC(=O)Cc3ccccc3)cc2)NC1=O` (cyclo(FPV[Orn]L[Phe(4-NH2)](PhAc)PV[Orn]L)): the MIC in the series with Staphylococcus aureus [1] was 8 µg/mL (≈ 6.28 µM); in series [2], 8 µg/mL (≈ 6.28 µM); in series [3], 8 µg/mL (≈ 6.28 µM); against Escherichia coli it was 32 µg/mL (≈ 25.1 µM); with Pseudomonas aeruginosa [5], > 64 µg/mL; in series [6], 8 µg/mL (≈ 6.28 µM). The MIC is 16 µg/mL (≈ 12.6 µM) in the series on Streptococcus mitis [7]; > 64 µg/mL in the series on Pseudomonas aeruginosa [8]; 32 µg/mL (≈ 25.1 µM) against Enterococcus faecalis; 8 µg/mL (≈ 6.28 µM) in the series with Streptococcus mitis [9]; 16 µg/mL (≈ 12.6 µM) with Staphylococcus aureus [11]. Also, the Activity entry in series [4] is on record as “Non-toxic”. Moreover, the EC50 in series [10] was determined as 9.35 µM.

With `CC(C)C[C@@H]1NC(=O)[C@H](CCCN)NC(=O)[C@H](C(C)C)NC(=O)[C@@H]2CCCN2C(=O)[C@H](Cc2ccccc2)NC(=O)[C@H](CC(C)C)NC(=O)[C@H](CCCN)NC(=O)[C@H](C(C)C)NC(=O)[C@@H]2CCCN2C(=O)[C@H](Cc2ccc(NC(=O)C(C)(C)C)cc2)NC1=O` (cyclo(FPV[Orn]L[Phe(4-NH2)](Piv)PV[Orn]L)), the MIC stood at 8 µg/mL (≈ 6.45 µM) against Staphylococcus aureus [1]; 8 µg/mL (≈ 6.45 µM) in [2]; 8 µg/mL (≈ 6.45 µM) in series [3]; 32 µg/mL (≈ 25.8 µM) in the series on Escherichia coli; 64 µg/mL (≈ 51.6 µM) in the series on Pseudomonas aeruginosa [5]; 8 µg/mL (≈ 6.45 µM) in series [6]. For the same molecule, the minimal inhibitory concentration (MIC) was 4 µg/mL (≈ 3.22 µM) in the series with Streptococcus mitis [7]; 64 µg/mL (≈ 51.6 µM) in the series with Pseudomonas aeruginosa [8]; 16 µg/mL (≈ 12.9 µM) in the series on Enterococcus faecalis; 4 µg/mL (≈ 3.22 µM) in the series with Streptococcus mitis [9]; 8 µg/mL (≈ 6.45 µM) against Staphylococcus aureus [11]. Further, the hemolysis at 4 h, 25 µM in series [12] is 50%.

As for `CC(C)C[C@@H]1NC(=O)[C@H](CCCN)NC(=O)[C@H](C(C)C)NC(=O)[C@@H]2CCCN2C(=O)[C@H](Cc2ccccc2)NC(=O)[C@H](CC(C)C)NC(=O)[C@H](CCCN)NC(=O)[C@H](C(C)C)NC(=O)[C@@H]2CCCN2C(=O)[C@H](Cc2ccc([N+](C)(C)C)cc2)NC1=O.[I-]` (cyclo(FPV[Orn]L[X2]PV[Orn]L)), the MIC in the series with Staphylococcus aureus [1] is 64 µg/mL; in series [2], 16 µg/mL; in series [3] it was 16 µg/mL; in the series on Escherichia coli it was 64 µg/mL; against Pseudomonas aeruginosa [5], > 64 µg/mL; in [6], 32 µg/mL. For the same molecule, the minimum inhibitory concentration (MIC) with Streptococcus mitis [7] is 8 µg/mL; against Pseudomonas aeruginosa [8], > 64 µg/mL; against Enterococcus faecalis it was > 64 µg/mL; with Streptococcus mitis [9] it was 8 µg/mL; with Staphylococcus aureus [11], 32 µg/mL. For the same molecule, the Activity result in [4] is on record as “Non-toxic”. In addition, the EC50 in series [10] came out at 134 µM.

`CC(C)C[C@@H]1NC(=O)[C@H](CCCN)NC(=O)[C@H](C(C)C)NC(=O)[C@@H]2CCCN2C(=O)[C@@H](Cc2ccccc2)NC(=O)[C@H](CC(C)C)NC(=O)[C@H](CCCN)NC(=O)[C@H](C(C)C)NC(=O)[C@@H]2CCCN2C(=O)[C@@H](Cc2ccccc2)NC1=O` [GRAMICIDIN S] (cyclo(L[dF]PV[Orn]L[dF]PV[Orn])): the MIC is 8 µg/mL (≈ 7.01 µM) in the series on Staphylococcus aureus [1]; 16 µg/mL (≈ 14 µM) in series [2]; 16 µg/mL (≈ 14 µM) in [3]; 32 µg/mL (≈ 28 µM) against Escherichia coli; 64 µg/mL (≈ 56.1 µM) in the series with Pseudomonas aeruginosa [5]; 8 µg/mL (≈ 7.01 µM) in series [6]. In addition, the MIC against Streptococcus mitis [7] stood at 4 µg/mL (≈ 3.5 µM); in the series on Pseudomonas aeruginosa [8] it was 8 µg/mL (≈ 7.01 µM); in the series with Enterococcus faecalis it was 16 µg/mL (≈ 14 µM); against Streptococcus mitis [9], 8 µg/mL (≈ 7.01 µM); in the series with Staphylococcus aureus [11] it was 8 µg/mL (≈ 7.01 µM). In addition, the EC50 in series [10] came out at 11.7 µM. The hemolysis at 4 h, 12 µM in series [13] was found to be 50%.

Usually MIC stands for the lowest concentration that inhibits growth of the organism. One may read the EC50 as the concentration needed to bring the measured effect to its halfway point.

The record behind these values is ChEMBL document CHEMBL1152538, “Synthesis and biological evaluation of asymmetric gramicidin S analogues containing modified D-phenylalanine residues” (Bioorg Med Chem, 2009).
